Data set [1] can be described thus: Inhibition of hemagglutinin activity of human parainfluenza virus 1 C35 hemagglutinin-neuraminidase incubated for 20 mins in presence of chicken red blood cells. Also noted: species or system Human respirovirus 1. The gist of the method: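 HI used hPIV-1 strain C-35 grown in LLC-MK2 cells, with clarified supernatant ultrafiltered ≥10-fold. Compounds were diluted in PBS, mixed with virus (1 HAU final) and held 20 min at room temperature. Ice-cold 0.5% chicken RBC were added on ice, then 1 h 30 min at 4 °C. Run in duplicate, maximum 250 µM. IC50 is the concentration matching agglutination of a 0.5 HAU virus-only well.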

Data set [2] has as its system LLC-MK2. The experiment in a line: (§1) Cytotoxicity against rhesus monkey LLC-MK2 cells assessed as cell viability at 250 uM after 48 hrs by MTT assay. As to conditions: llc-mk2, 48 h, 250 µM. The class given is cell-based, Macaca mulatta. The procedure, abridged: (§2)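 LLC-MK2 cells were kept in EMEM with 1% glutamine (200 mM) and 2% FBS at 37 °C under 5% CO2. They were exposed in triplicate to 250 µM of each compound for 48 h. Viability was read by MTT or AlamarBlue assay.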
On the technique in general: Formazan colour is commonly taken as a measure of viable cells.

The subject of data set [3] is LLC-MK2. Description: (§3) Cytotoxicity against rhesus monkey LLC-MK2 cells assessed as cell viability at 250 uM after 48 hrs by alamar blue assay. Type of data set: cell-based, Macaca mulatta. As to conditions: llc-mk2, 48 h, 250 µM. The gist of the method: as §2
In general terms: Alamar Blue is a resazurin reagent that responds to reducing activity.

The nature of data set [4]: as §1. As to conditions: LLC-MK2 cells, read-out: Activity. The class given is cell-based, Macaca mulatta. The procedure, abridged:
as §2

Data set [5] is described as follows: as §3. Type of data set: cell-based, Macaca mulatta. The following applies: LLC-MK2 cells, read-out: Activity. The procedure, abridged: as §2

We go through 14 molecules from ChEMBL document CHEMBL3351658, “Exploring human parainfluenza virus type-1 hemagglutinin-neuraminidase as a target for inhibitor discovery” (J Med Chem, 2014).

Each structure is given as a SMILES string.

Usually IC50 stands for the concentration that inhibits the measured activity by half.

With `CCC(C)C(=O)N[C@H]1[C@H]([C@H](O)[C@H](O)CO)OC(C(=O)[O-])=C[C@@H]1N=[N+]=[N-].[Na+]` (some centres not stated), the half-maximal inhibitory concentration (IC50) in data set [1] was determined as 0.32 µM. Moreover, the Activity entry in data set [2] and in data set [3] was “Non-toxic” each time.

Consider `CC(CO)C(=O)N[C@H]1[C@H]([C@H](O)[C@H](O)CO)OC(C(=O)[O-])=C[C@@H]1N=[N+]=[N-].[Na+]` (some centres not stated), for which the IC50 in data set [1] is 3 µM. Moreover, the Activity entry in data set [2] and in data set [3] was “Non-toxic” in each case.

`CC(=O)N[C@H]1[C@H]([C@H](O)[C@H](O)CO)OC(C(=O)[O-])=C[C@@H]1N.[Na+]`: the half-inhibitory concentration (IC50) in data set [1] was more than 250 µM. For the same molecule, the Activity entry in data set [2] and in data set [3] was “Non-toxic” in each case.

In the case of `CC(C)C(=O)N[C@H]1[C@H]([C@H](O)[C@H](O)CO)OC(C(=O)[O-])=C[C@@H]1N.[Na+]`, in data set [1], the IC50 was determined as 7.29 µM. Besides, the Activity entry in data set [2] and in data set [3] was “Non-toxic” throughout.

For `CC(C)C(=O)N[C@H]1[C@H]([C@H](O)[C@H](O)CO)OC(C(=O)[O-])=C[C@@H]1N=[N+]=[N-].[Na+]`, the half-maximal inhibitory concentration (IC50) in data set [1] came out at 0.08 µM. Further, the Activity entry in data set [2] and in data set [3] was “Non-toxic” in each case.

`[N-]=[N+]=N[C@H]1C=C(C(=O)[O-])O[C@@H]([C@H](O)[C@H](O)CO)[C@@H]1NC(=O)C1CC1.[Na+]`: the half-maximal inhibitory concentration (IC50) in data set [1] was determined as 0.32 µM. Also, the Activity entry in data set [2] and in data set [3] was “Non-toxic” throughout.

With `CC(=O)N[C@H]1[C@H]([C@H](O)[C@H](O)CO)OC(C(=O)[O-])=C[C@@H]1N=[N+]=[N-].[Na+]`, the half-inhibitory concentration (IC50) in data set [1] came out at 3.5 µM. Further, the Activity result in data set [2] and in data set [3] was “Non-toxic” in each case.

As for `CC(C)C(=O)N[C@H]1[C@H]([C@H](O)[C@H](O)CO)OC(C(=O)O)=C[C@@H]1O`, in data set [1], the IC50 is 0.49 µM. In addition, the viability at 48 h, 250 µM in data set [4] and in data set [5] was 93% throughout.

For the molecule `CC(O)C(=O)N[C@H]1[C@H]([C@H](O)[C@H](O)CO)OC(C(=O)[O-])=C[C@@H]1N=[N+]=[N-].[Na+]` (some centres not stated), in data set [1], the half-inhibitory concentration (IC50) turned out to be 40 µM. The Activity entry in data set [2] and in data set [3] was “Non-toxic” throughout.

On to `CC(=O)N[C@H]1[C@H]([C@H](O)[C@H](O)CO)OC(C(=O)[O-])=C[C@@H]1NC(=N)N.[Na+]`, for which the 50% inhibitory concentration (IC50) in data set [1] is more than 250 µM. Also, the Activity entry in data set [2] and in data set [3] was “Non-toxic” in each case.

As for `C/C=C(\C)C(=O)N[C@H]1[C@H]([C@H](O)[C@H](O)CO)OC(C(=O)[O-])=C[C@@H]1N=[N+]=[N-].[Na+]`, in data set [1], the half-maximal inhibitory concentration (IC50) was found to be 3 µM. Moreover, the Activity result in data set [2] and in data set [3] was “Non-toxic” throughout.

As for `CC(=O)N[C@H]1[C@H]([C@H](O)[C@H](O)CO)OC(C(=O)[O-])=C[C@@H]1O.[Na+]`, the IC50 in data set [1] was found to be 15.9 µM. In addition, the Activity result in data set [2] and in data set [3] was “Non-toxic” in each case.

Turning to `CC(C)C(=O)N[C@H]1[C@H]([C@H](O)[C@H](O)CO)OC(C(=O)[O-])=C[C@@H]1NC(=N)N.[Na+]`, in data set [1], the IC50 was more than 250 µM. The Activity result in data set [2] and in data set [3] was “Non-toxic” in each case.

Take `[N-]=[N+]=N[C@H]1C=C(C(=O)[O-])O[C@@H]([C@H](O)[C@H](O)CO)[C@@H]1NC(=O)C1CCC1.[Na+]`: in data set [1], the half-inhibitory concentration (IC50) stood at 0.93 µM. Moreover, the Activity result in data set [2] and in data set [3] was “Non-toxic” in each case.
